m5-HT2A agonist: agonists of mouse serotonin 5-HT2A receptor (HTR2A). actives 0.66% (n = 360,000). activation, % at 7.6 µM. P35363. CHO-K1 mHTR2A beta-arrestin complementation, luminescence; percent of 30 µM serotonin response. AID 624169;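 active = activation above a run cutoff, the mean activation of all tested compounds plus 3 SD, cut at about 14% in these data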;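 note: 0% = plate median of compound wells and 100% = 30 µM serotonin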
Target sequence (P35363 whole entry, looked up): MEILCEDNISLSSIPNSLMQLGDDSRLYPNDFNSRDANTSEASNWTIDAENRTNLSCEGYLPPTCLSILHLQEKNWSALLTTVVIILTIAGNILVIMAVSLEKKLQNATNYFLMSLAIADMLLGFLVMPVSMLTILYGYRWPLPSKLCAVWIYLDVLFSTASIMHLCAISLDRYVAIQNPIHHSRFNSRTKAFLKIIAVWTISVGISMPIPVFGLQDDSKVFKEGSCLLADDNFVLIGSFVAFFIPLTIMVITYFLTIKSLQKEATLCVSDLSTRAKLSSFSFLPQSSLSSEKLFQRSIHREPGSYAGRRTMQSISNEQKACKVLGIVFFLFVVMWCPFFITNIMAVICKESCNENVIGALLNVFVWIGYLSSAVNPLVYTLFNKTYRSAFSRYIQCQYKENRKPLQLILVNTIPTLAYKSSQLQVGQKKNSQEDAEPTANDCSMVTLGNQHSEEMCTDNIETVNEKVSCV
CXCR6 inh: inhibitors of human CXCR6 receptor; inhibition, % at 20 µM; O00574; AID 602244; actives 0.36% (n = 360,000); CHO-K1 PathHunter CXCR6 beta-arrestin, luminescence; in the data active = inhibition above about 34%, passing the limit was not always enough;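 note: antagonist mode with CXCL16 agonist at 10 nM final; 0% = 10 nM CXCL16 with DMSO and 100% = unstimulated wells without agonist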
CCR6 antagonist: antagonists of human CCR6 receptor; AID 493098; CHO-K1 CCR6 PathHunter beta-arrestin, luminescence, CCL20-stimulated; inhibition, % at 20 µM; actives 0.49% (n = 340,000);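 active = compounds whose inhibition of the agonist-driven luminescence signal at 20 µM reaches about 50%, limit read from the data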;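 note: cells stimulated with CCL20 at 14 nM final; plate controls were DMSO with CCL20 for no effect and DMSO without agonist for full effect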
APJ ag: agonists of human APJ apelin receptor; P35414; CHO-K1 APJ PathHunter beta-arrestin, luminescence; 0% DMSO wells, 100% apelin; activation, % at 20 µM; actives 0.11% (n = 330,000);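 active = activation more than six SD over the plate average, tested at 20 µM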;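 note: 0% = DMSO alone and 100% = apelin-13 at 10 nM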
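assay system = CHO-K1 APJ beta-arrestin complementation cell line | input = cell density 1000 per well | dosing = compound 20 µM once, DMSO 1% | timing = compound 90 min 25 °C, reagent 1 h | measured by = luminescence from split beta-galactosidase complementation, Galacton Star/Emerald II substrate | read-out basis = APJ agonist activity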
NTR1 ag: activates human neurotensin receptor 1; P30989; NTR1-U2OS beta-arrestin-GFP spot imaging, agonist mode; activation, % at 20 µM; actives 0.17% (n = 330,000);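 active = activation at or above 40% of the spot to cytoplasm intensity ratio, with at least 20 cells analyzed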;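 note: 0% = DMSO without peptide and 100% = 100 nM NTR1 peptide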
APJ antag: antagonists of human APJ apelin receptor; AID 2521; actives 0.32% (n = 330,000); P35414; CHO-K1 APJ beta-arrestin complementation, luminescence; inhibition, % at 20 µM;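 active = inhibition above about 40% at 20 µM, limit read from the data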;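 note: cells challenged with 10 nM apelin-13 agonist together with compound; plate controls were apelin-13 plus DMSO wells for no effect and DMSO wells lacking apelin-13 for full effect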
OPRM1 ag: OPRM1 agonism in mouse HTR2A counterscreen; shares compounds with m5-HT2A agonist; U2OS OPRM1 beta-arrestin PathHunter, luminescence; DMSO 0%, DAMGO 9.3 µM 100%; activation, % at 9.3 µM; actives 5.3% (n = 2,300);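 active = mean activation above the mean of DMSO-only wells plus 3 SD, cut at about 0.5% in these data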
m5-HT2A ag conf: mouse HTR2A agonism confirmed. shares compounds with m5-HT2A agonist. CHO-K1 PathHunter beta-arrestin recruitment, luminescence; DMSO 0%, 30 µM serotonin 100%. actives 19% (n = 2,300). activation, % at 7.6 µM;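 active = mean activation across triplicates above the hit threshold derived in the original primary screen, cut at about 15% in these data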
* hit, by the source's call; ! = not confirmed by another sample. Only some compounds are listed: those with a hit (about 1.5% of all), similar ones and a draw of the others.

`Cc1ccc(/C=C2\SC(=S)N(c3cccnc3)C2=O)cc1` gave m5-HT2A agonist 0, CXCR6 inh -2, CCR6 antagonist 3, APJ ag -1, NTR1 ag 8 and APJ antag -15.
O=C(COc1cc(Cl)c(Cl)cc1Cl)Nc1cccc(O)c1 was read as m5-HT2A agonist 22*, CXCR6 inh -7, CCR6 antagonist -3, APJ ag -4, NTR1 ag 0, APJ antag 11, OPRM1 ag 0 and m5-HT2A ag conf -1.
COC(=O)Cc1c(C)c2ccc(OCC(=O)N3CCCC(C)C3)c(C)c2oc1=O (centres undefined) was read as m5-HT2A agonist 15*, CXCR6 inh 1, CCR6 antagonist 6, APJ ag 1, NTR1 ag 1, APJ antag 4, OPRM1 ag -1 and m5-HT2A ag conf 5.
`CN=C(NC(=O)Nc1c(C)cccc1C)NC(=O)Nc1c(C)cccc1C` gave m5-HT2A agonist 4, CXCR6 inh 7, CCR6 antagonist 14, APJ ag 0, NTR1 ag 0 and APJ antag 5.
Screening COc1ccc(N2CCN(c3cc(=O)n(Cc4ccc(F)cc4)c(=O)[nH]3)CC2)cc1 returned m5-HT2A agonist 16*, CXCR6 inh -2, CCR6 antagonist -2, APJ ag -1, NTR1 ag 1, APJ antag 12, OPRM1 ag -1 and m5-HT2A ag conf -1.
For Cc1cccc(C(=O)Nc2cccc(C(=O)N/N=C/c3ccncc3)c2)c1 the results were m5-HT2A agonist -5, CXCR6 inh -6, CCR6 antagonist 0, APJ ag 1, NTR1 ag 0 and APJ antag 4.
`Cc1cccc(C(C)C)c1NC(=O)COC(=O)CN1C(=O)C2CC=CCC2C1=O` (centres undefined) gave m5-HT2A agonist 20*, CXCR6 inh 7, CCR6 antagonist 11, APJ ag -3, NTR1 ag 0, APJ antag 10, OPRM1 ag 0 and m5-HT2A ag conf 6.
For O=C(Cc1cccc(NC(=O)C2CCCN(C(=O)C3CCCCC3)C2)c1)Nc1cccc(C(=O)N2CCOCC2)c1 (centres undefined) the results were m5-HT2A agonist -1, CXCR6 inh 5 and CCR6 antagonist 2.
`CCOC(=O)C(C(=O)N(C)C)c1ncc(C(F)(F)F)cc1Cl` (centres undefined) gave m5-HT2A agonist 19*, CXCR6 inh 3, CCR6 antagonist 15, APJ ag 1, NTR1 ag -2, APJ antag 10, OPRM1 ag -1 and m5-HT2A ag conf 2.
O=C(Nc1ccccn1)[C@@H]1CCC(=O)N1C(=O)OCc1ccccc1 was read as m5-HT2A agonist 18*, CXCR6 inh -1, CCR6 antagonist 2, APJ ag -3, NTR1 ag -1, APJ antag -14, OPRM1 ag 0 and m5-HT2A ag conf -3.
Screening COc1ccc2c(c1)CC/C2=N\NC(=O)c1ccccc1 returned m5-HT2A agonist 15*, CXCR6 inh 4, CCR6 antagonist 18, APJ ag -2, NTR1 ag 0, APJ antag -4, OPRM1 ag -1 and m5-HT2A ag conf -2.
C=C(C)c1cccc(C(C)(C)NC(=O)Nc2ccc(Cl)cn2)c1 was read as m5-HT2A agonist 30*, CXCR6 inh -8, CCR6 antagonist 9, APJ ag -1, NTR1 ag 12, APJ antag 1, OPRM1 ag 0 and m5-HT2A ag conf 18*.
CC(=O)c1ccc(OCC(O)CN2CCN(c3ccccn3)CC2)cc1 (centres undefined) was read as m5-HT2A agonist 37*, CXCR6 inh -3, CCR6 antagonist -4, APJ ag -2, NTR1 ag -3, APJ antag -3, OPRM1 ag -1 and m5-HT2A ag conf 92*.
CC1CCCC(C)N1C(=O)COC(=O)CSc1ccc(C(N)=O)cc1[N+](=O)[O-] (centres undefined) was read as m5-HT2A agonist 16*, CXCR6 inh -1, CCR6 antagonist 8, APJ ag -5, NTR1 ag -1, APJ antag 25, OPRM1 ag -1 and m5-HT2A ag conf -3.
`CC(=O)c1c(C)[nH]c(C(=O)OCc2cccc(Cl)c2)c1C` gave m5-HT2A agonist -5, CXCR6 inh -8, CCR6 antagonist 12, APJ ag 0, NTR1 ag 1 and APJ antag 14.
Screening NS(=O)(=O)c1ccc(NC(=O)COC(=O)c2ncc(Cl)c(Cl)c2Cl)cc1 returned m5-HT2A agonist 4, CXCR6 inh 0, CCR6 antagonist 3, APJ ag -3, NTR1 ag 8 and APJ antag 13.
Oc1cc2c(cc1O)[C@@H](c1ccccc1)CNCC2 was read as m5-HT2A agonist 19*, CXCR6 inh 0, CCR6 antagonist 3, OPRM1 ag 0 and m5-HT2A ag conf 48*.
For O=[N+]([O-])c1ccc(NN=Cc2cccc([N+](=O)[O-])c2)cc1 the results were m5-HT2A agonist -3, CXCR6 inh -2 and CCR6 antagonist 14.
For Oc1ccccc1/C=N/NC(=S)NC1CC2C=CC1C2 (centres undefined) the results were m5-HT2A agonist 8, CXCR6 inh -4, CCR6 antagonist 16, APJ ag 0, NTR1 ag 17 and APJ antag -29.
`CCC(C)N(C(=O)COC(=O)CSc1ccc(C)c(C)c1)C1CCS(=O)(=O)C1` (centres undefined) gave m5-HT2A agonist 15*, CXCR6 inh -7, CCR6 antagonist 0, APJ ag -2, NTR1 ag 1, APJ antag 18, OPRM1 ag 0 and m5-HT2A ag conf 0.
`CCCCN(C(=O)CCC(=O)Nc1cc(C)on1)C(C(=O)NC1CCCC1)c1ccc(OC)cc1` (centres undefined) gave m5-HT2A agonist 4, CXCR6 inh 6, CCR6 antagonist 7, APJ ag 1, NTR1 ag -1 and APJ antag -2.
For COc1cccc(C(=O)Nc2ccc(C(=O)c3ccncc3)cc2)c1 the results were m5-HT2A agonist -4, CXCR6 inh -13, CCR6 antagonist 1, APJ ag 4, NTR1 ag 1 and APJ antag -17.
`c1ccc2c(c1)[nH]c1c(N3CCCC3)ncnc12` gave m5-HT2A agonist 2, CXCR6 inh -3, CCR6 antagonist -4, APJ ag 2, NTR1 ag 1 and APJ antag -4.
Screening CCCCCC1C(=O)C[C@@H]2CCN3C(=O)CCC[C@H]1[C@H]23 (some centres undefined) returned m5-HT2A agonist 17*, CXCR6 inh 7, CCR6 antagonist 14, NTR1 ag 1, OPRM1 ag -1 and m5-HT2A ag conf -3.

Compound activity (PubChem BioAssay)
